# According to ChEMBL document CHEMBL1143838, “Candida albicans and Candida dubliniensis respond differently to echinocandin antifungal agents in vitro” (2007):
# *1 amine or outer side, *2 acyl side, *3 side chain or, on linkers, in order; H or OH if unused. Where a SMILES comes first, the peptide text is derived from it. Bridges are numbered along the chain shown (N, C = ends). [ ]: non-standard residue; d: D form. The star is where a group is joined. hTyr(3S-OH,4S-OH,3'-OSO3H) = N[C@H](C(=O)O)[C@H](O)[C@@H](O)c1ccc(O)c(OS(=O)(=O)O)c1; Orn(4R-OH,5R-OH) = O=C([C@H](C[C@@H](O)[C@@H](O)N[*:3])N[*:1])[*:2]; Pro(3S-OH,4S-Me) = C[C@H]1CN[C@H](C(=O)O)[C@H]1O; X1 = CCCCCOc1ccc(-c2cc(-c3ccc(C(=O)*)cc3)no2)cc1; Gln(3R-OH) = NC(=O)C[C@@H](O)[C@H](N)C(=O)O; Hyp = O=C(O)[C@@H]1C[C@@H](O)CN1
# Assays:
# Assay type in all cases: functional
# Candida albicans [1] = experiment: Antifungal activity against Candida albicans T26 after 24 hrs by EUCAST test
# How it was run: (§1)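 EUCAST broth microdilution with aqueous doubling dilutions of drug. Inoculum grown overnight at 30°C in NGY, then added to MOPS-buffered RPMI 1640 with 2% glucose at an initial 10^5 yeasts/ml. Incubated 35°C for 24 h. MICs taken from triplicate spectrophotometric dose-response data as 50% and 80% growth-reduction endpoints.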
# Pichia kudriavzevii = experiment: Antifungal activity against Candida krusei ATCC 6258 after 24 hrs by CLSI M27-A test; details: ATCC 6258, 24 h
# How it was run: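 Broth microdilution per CLSI M27-A. Drugs were prepared as aqueous doubling dilutions. Inoculum was grown overnight at 30°C in neopeptone-yeast extract-glucose medium, then added to MOPS-buffered RPMI 1640 at an initial 10^3 yeasts/ml. Plates were incubated at 35°C for 24 h. MIC was read visually as the lowest concentration giving a marked decrease in visible growth.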
# Candida dubliniensis [2] = experiment: Antifungal activity against Candida dubliniensis 910Aa after 24 hrs by CLSI M27-A test
# How it was run: (§2)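 CLSI M27-A broth microdilution with aqueous doubling dilutions of drug. Inoculum grown overnight at 30°C in NGY medium, then added to MOPS-buffered RPMI 1640 at an initial 10^3 yeasts/ml. Incubated 35°C for 24 h. MIC read visually as the lowest concentration giving a marked decrease in visible growth; paradoxical or trailing growth noted.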
# Candida dubliniensis [3] = experiment: Antifungal activity against Candida dubliniensis Leic875 after 24 hrs by CLSI M27-A test
# How it was run: (§3)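 Broth microdilution with echinocandins as aqueous doubling dilutions. Yeasts were grown overnight at 30°C in NGY and seeded at 10^3 yeasts/ml initial concentration in MOPS-buffered RPMI 1640, then incubated at 35°C for 24 h. The MIC was read visually as the lowest concentration giving a marked decrease in visible growth; paradoxical or trailing growth was noted.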
# Candida albicans [4] = experiment: Antifungal activity against Candida albicans SC5314 after 24 hrs by EUCAST test; details: SC5314, 24 h; how it was run: as §1
# Candida dubliniensis [5] = experiment: Antifungal activity against Candida dubliniensis SCSBB417709 after 24 hrs by CLSI M27-A test; how it was run: as §3
# Candida dubliniensis [6] = experiment: Antifungal activity against Candida dubliniensis SCS59662 after 24 hrs by EUCAST test
# How it was run: (§4)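 Yeasts were grown overnight at 30°C in NGY, then inoculated at 10^5 yeasts/ml initial concentration into MOPS-buffered RPMI 1640 with 2% glucose containing aqueous doubling dilutions of drug. Plates were held at 35°C for 24 h. MICs came from triplicate spectrophotometric dose-response data at 50% and 80% growth-reduction endpoints. Trailing meant a >100-fold gap between these endpoints; paradoxical meant regrowth ≥5% above the curve minimum.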
# Candida dubliniensis [7] = experiment: Antifungal activity against Candida dubliniensis J930936 after 24 hrs by CLSI M27-A test; how it was run: as §3
# Candida dubliniensis [8] = experiment: Antifungal activity against Candida dubliniensis IK after 24 hrs by EUCAST test; how it was run: as §4
# Candida dubliniensis [9] = experiment: Antifungal activity against Candida dubliniensis 75/043 after 24 hrs by CLSI M27-A test; how it was run: as §2
# Candida albicans [10] = experiment: Antifungal activity against Candida albicans T28 after 24 hrs by EUCAST test; how it was run: as §1
# Candida albicans [11] = experiment: Antifungal activity against Candida albicans SCS67023C after 24 hrs by EUCAST test; how it was run: as §1
# Candida albicans [12] = experiment: Antifungal activity against Candida albicans T26 after 24 hrs by CLSI M27-A test; how it was run: as §2
# Candida dubliniensis [13] = experiment: Antifungal activity against Candida dubliniensis AMCC after 24 hrs by CLSI M27-A test; how it was run: as §2
# Candida albicans [14] = experiment: Antifungal activity against Candida albicans SCS140136P after 24 hrs by EUCAST test; how it was run: as §1
# Candida dubliniensis [15] = experiment: Antifungal activity against Candida dubliniensis FS after 24 hrs by EUCAST test; how it was run: as §4
# Candida albicans [16] = experiment: Antifungal activity against Candida albicans NR4 after 24 hrs by CLSI M27-A test; how it was run: as §2
# Candida albicans [17] = experiment: Antifungal activity against Candida albicans JIMS101103 after 24 hrs by EUCAST test; how it was run: as §1
# Candida dubliniensis [18] = experiment: Antifungal activity against Candida dubliniensis Leic875 after 24 hrs by EUCAST test; how it was run: as §4
# Candida albicans [19] = experiment: Antifungal activity against Candida albicans Y109 after 24 hrs by CLSI M27-A test; how it was run: as §2
# Candida albicans [20] = experiment: Antifungal activity against Candida albicans T32 after 24 hrs by EUCAST test; how it was run: as §1
# Candida albicans [21] = experiment: Antifungal activity against Candida albicans B06-341 after 24 hrs by CLSI M27-A test; how it was run: as §2
# Candida dubliniensis [22] = experiment: Antifungal activity against Candida dubliniensis SCS65875C after 24 hrs by CLSI M27-A test; how it was run: as §3
# Candida dubliniensis [23] = experiment: Antifungal activity against Candida dubliniensis SCS59662 after 24 hrs by CLSI M27-A test; how it was run: as §3
# Candida dubliniensis [24] = experiment: Antifungal activity against Candida dubliniensis SCS17154969-2 after 24 hrs by CLSI M27-A test; how it was run: as §3
# Candida albicans [25] = experiment: Antifungal activity against Candida albicans CAI4RI after 24 hrs by EUCAST test; how it was run: as §1
# Candida dubliniensis [26] = experiment: Antifungal activity against Candida dubliniensis 81/060 after 24 hrs by EUCAST test; how it was run: as §1
# Candida albicans [27] = experiment: Antifungal activity against Candida albicans B06-341 after 24 hrs by EUCAST test; how it was run: as §1
# Candida albicans [28] = experiment: Antifungal activity against Candida albicans AM2003/0083 after 24 hrs by EUCAST test; how it was run: as §1
# Candida albicans [29] = experiment: Antifungal activity against Candida albicans NR2 after 24 hrs by EUCAST test; how it was run: as §1
# Candida albicans [30] = experiment: Antifungal activity against Candida albicans SC5314 after 24 hrs by CLSI M27-A test; details: SC5314, 24 h; how it was run: as §2
# Candida dubliniensis [31] = experiment: Antifungal activity against Candida dubliniensis 910Aa after 24 hrs by EUCAST test; how it was run: as §1
# Candida dubliniensis [32] = experiment: Antifungal activity against Candida dubliniensis J931021 after 24 hrs by EUCAST test; how it was run: as §4
# Candida albicans [33] = experiment: Antifungal activity against Candida albicans T25 after 24 hrs by EUCAST test; how it was run: as §1
# Candida albicans [34] = experiment: Antifungal activity against Candida albicans NCPF6525 after 24 hrs by EUCAST test; how it was run: as §1
# Candida dubliniensis [35] = experiment: Antifungal activity against Candida dubliniensis 90/033 after 24 hrs by CLSI M27-A test; how it was run: as §2
Compound,MIC50 (Candida albicans [1]) [µg/mL],MIC50 (Pichia kudriavzevii) [µg/mL],MIC50 (Candida dubliniensis [2]) [µg/mL],MIC50 (Candida dubliniensis [3]) [µg/mL],MIC50 (Candida albicans [4]) [µg/mL],MIC50 (Candida dubliniensis [5]) [µg/mL],MIC50 (Candida dubliniensis [6]) [µg/mL],MIC50 (Candida dubliniensis [7]) [µg/mL],MIC50 (Candida dubliniensis [8]) [µg/mL],MIC50 (Candida dubliniensis [9]) [µg/mL],MIC50 (Candida albicans [10]) [µg/mL],MIC50 (Candida albicans [11]) [µg/mL],MIC50 (Candida albicans [12]) [µg/mL],MIC50 (Candida dubliniensis [13]) [µg/mL],MIC50 (Candida albicans [14]) [µg/mL],MIC50 (Candida dubliniensis [15]) [µg/mL],MIC50 (Candida albicans [16]) [µg/mL],MIC50 (Candida albicans [17]) [µg/mL],MIC50 (Candida dubliniensis [18]) [µg/mL],MIC50 (Candida albicans [19]) [µg/mL],other results
CC[C@H](C)C[C@H](C)CCCCCCCCC(=O)N[C@H]1C[C@@H](O)[C@@H](NCCN)NC(=O)[C@@H]2[C@@H](O)CCN2C(=O)[C@H]([C@H](O)CCN)NC(=O)[C@H]([C@H](O)[C@@H](O)c2ccc(O)cc2)NC(=O)[C@@H]2C[C@@H](O)CN2C(=O)[C@H]([C@@H](C)O)NC1=O [CASPOFUNGIN],16,1,0.5,0.5,0.25,0.5,0.5,0.5,0.25,0.25,0.13,0.25,8,0.5,0.25,16,2,0.25,0.25,4,MIC50 (Candida albicans [20]): 0.13 µg/mL; MIC50 (Candida albicans [21]): 0.13 µg/mL; MIC50 (Candida dubliniensis [22]): 0.5 µg/mL; MIC50 (Candida dubliniensis [23]): 0.5 µg/mL; MIC50 (Candida dubliniensis [24]): 0.5 µg/mL; MIC50 (Candida albicans [25]): 4 µg/mL; MIC50 (Candida dubliniensis [26]): 0.25 µg/mL; MIC50 (Candida albicans [27]): 0.5 µg/mL; MIC50 (Candida albicans [28]): 0.25 µg/mL; MIC50 (Candida albicans [29]): 4 µg/mL; MIC50 (Candida albicans [30]): 0.5 µg/mL; MIC50 (Candida dubliniensis [31]): 0.25 µg/mL; MIC50 (Candida dubliniensis [32]): 16 µg/mL; MIC50 (Candida albicans [33]): 8 µg/mL; MIC50 (Candida albicans [34]): 1 µg/mL
"CCCCCOc1ccc(-c2cc(-c3ccc(C(=O)N[C@H]4C[C@@H](O)[C@@H](O)NC(=O)[C@@H]5[C@@H](O)[C@@H](C)CN5C(=O)[C@H]([C@H](O)CC(N)=O)NC(=O)[C@H]([C@H](O)[C@@H](O)c5ccc(O)c(OS(=O)(=O)O)c5)NC(=O)[C@@H]5C[C@@H](O)CN5C(=O)[C@H]([C@@H](C)O)NC4=O)cc3)no2)cc1 [MICAFUNGIN] (X1-[Orn(4R-OH,5R-OH)]T[Hyp][hTyr(3S-OH,4S-OH,3'-OSO3H)][Gln(3R-OH)][Pro(3S-OH,4S-Me)]; lactam 1-C)",1,0.13,≤ 0.032,≤ 0.032,≤ 0.032,≤ 0.032,≤ 0.032,≤ 0.032,≤ 0.032,≤ 0.032,≤ 0.032,≤ 0.032,1,≤ 0.032,≤ 0.032,0.063,0.25,≤ 0.032,≤ 0.032,0.25,MIC50 (Candida albicans [20]): ≤ 0.032 µg/mL; MIC50 (Candida albicans [21]): ≤ 0.032 µg/mL; MIC50 (Candida dubliniensis [22]): ≤ 0.032 µg/mL; MIC50 (Candida dubliniensis [23]): ≤ 0.032 µg/mL; MIC50 (Candida dubliniensis [24]): ≤ 0.032 µg/mL; MIC50 (Candida albicans [25]): 0.5 µg/mL; MIC50 (Candida dubliniensis [26]): ≤ 0.032 µg/mL; MIC50 (Candida albicans [27]): ≤ 0.032 µg/mL; MIC50 (Candida albicans [28]): ≤ 0.032 µg/mL; MIC50 (Candida albicans [29]): 0.5 µg/mL; MIC50 (Candida albicans [30]): ≤ 0.032 µg/mL; MIC50 (Candida dubliniensis [31]): ≤ 0.032 µg/mL; MIC50 (Candida dubliniensis [35]): ≤ 0.032 µg/mL; MIC50 (Candida dubliniensis [32]): 0.063 µg/mL; MIC50 (Candida albicans [33]): 1 µg/mL; MIC50 (Candida albicans [34]): ≤ 0.032 µg/mL
